# EBV LMP1 NFkB: inhibitors of Epstein-Barr LMP1-induced NF-kappaB reporter. LMP1-induced NF-kappaB luciferase reporter cells, luminescence. inhibition, % at 12.5 µM. hit rate 0.69% among 350,000; in the data active = inhibition above about 41%; inconclusive = no clear call, values can overlap the other calls
# Shn3 inh set2: inhibitors of Schnurri-3 3'UTR reporter in osteoblasts | Clone20 osteoblast Shn3 3'UTR firefly luciferase, 24 h | inhibition, % at 12.5 µM | hit rate 0.52% among 360,000 | AID 588674;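 active = mean inhibition of at least 75% with every replicate also reaching 75%; inconclusive = mean inhibition at least 75% but some replicate below; inactive = mean inhibition below 75%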
# FN deposition inh: fibronectin deposition inhibition | AH1F fibroblasts, Alexa488-fibronectin deposition fluorescence, overnight | inhibition, % at 12.6 µM | hit rate 0.086% among 350,000 | AID 743247;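 active = mean inhibition across replicates of 30% or more, regardless of how many single replicates reach that level; inconclusive = mean under 30% yet at least half of replicates reach 30%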
#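 Schedule: 1 h cell adhesion before compound, then overnight fibronectin incubation; test system: AH1F fibroblast monolayer depositing Alexa488-labelled fibronectin into matrix; quantity: 10000 AH1F cells per well; probe or stimulus: fluorescent fibronectin at 24 nM final; signal: fluorescence, ex 485 nm, em 525 nm; evaluation: percent inhibition as loss of matrix-bound fibronectin fluorescence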
# aSyn 5UTR inh: 5' untranslated region of α-synuclein, MLPCN primary screen; hit rate 0.82% among 300,000; inhibition, % (tested at 7.5 µM); alpha-synuclein 5'UTR reporter, inhibitor activity; AID 1813; in the data active = inhibition above about 60%; inconclusive = no clear call, values can overlap the other calls;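 note: H4 neuroglioblastoma cells stably carrying SNCA 5'UTR luciferase fusion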
# PAX8 reporter: inhibitors of PAX8 transcriptional activity in RMG-I cells; RMG-I TPO-luciferase reporter, SteadyGlo, 24 h; inhibition, % at 12.6 µM; hit rate 1.2% among 360,000;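 active = mean replicate inhibition at least 60% with every replicate also reaching 60%; inconclusive = only one of the two criteria is met; inactive = mean below 60% and not all replicates reaching 60%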;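 note: luciferase light reporting Pax8 driven TPO promoter activity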
# EWS-Fli inh: EWS/Fli transcriptional activity inhibition; A673 NR0B1-luciferase reporter, viability-normalised; inhibition, % at 12.6 µM; hit rate 0.67% among 350,000; AID 651661;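 active = mean inhibition of at least 50% after viability correction, with every replicate also passing that limit; inconclusive = mean reaches 50% but only one of two replicates passes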;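 note: firefly luciferase signal divided by Alamar Blue viability fluorescence both relative to DMSO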
# A number is an active result; i = inactive; ? = inconclusive; nt = no result shown. The list is not random: actives were taken first. Their share in the collection is about 2.1%.
SMILES,EBV LMP1 NFkB,Shn3 inh set2,FN deposition inh,aSyn 5UTR inh,PAX8 reporter,EWS-Fli inh
O=C(CCCN1C(=O)/C(=C/c2ccc3c(c2)OCO3)SC1=S)Nc1ccc(C(=O)O)cc1,i,i,i,102,nt,i
C[C@@H]1CN([C@H](C)CO)C(=O)c2cc(NC(=O)Cc3ccccc3)ccc2O[C@@H](C)CCCCO[C@@H]1CN(C)Cc1ccc(C(=O)O)cc1,nt,nt,nt,nt,i,i
CCOc1cccc2sc(N(CCCN(C)C)C(=O)c3ccc(S(=O)(=O)N(CC)Cc4ccccc4)cc3)nc12,i,i,i,71,i,i
C[C@@H]1CN([C@H](C)CO)S(=O)(=O)c2ccc(Br)cc2O[C@@H]1CN(C)Cc1cccnc1,nt,nt,i,nt,nt,i
O=c1c2ccccc2nc(/C=C/c2ccc([N+](=O)[O-])o2)n1CCCO,84,96,nt,i,nt,nt
O=C(C[C@H]1CC[C@H]2[C@@H](COC[C@H](O)CN2Cc2cccc(C(F)(F)F)c2)O1)NCc1ccc(Cl)cc1,nt,nt,i,nt,70,i
Cn1c(=O)oc2cc(S(=O)(=O)N3CCc4ccccc43)ccc21,i,i,i,i,i,i
CCN(CC)c1ccc(NC(=O)CCCCCN2C(=O)c3ccccc3C2=O)cc1,i,i,i,i,nt,nt
O=C(N[C@H]1CC[C@H](CC(=O)N2CCc3ccccc3C2)O[C@H]1CO)C1CCC1,nt,nt,nt,nt,i,i
N/C(=N\OC(=O)c1cccc(Br)c1)c1ccccn1,45.1,i,i,71.8,i,nt
COc1ccc(N(CC(=O)Nc2cc(C)ccc2C)S(=O)(=O)c2c(C)noc2C)cc1,i,i,i,i,i,i
COc1cccc(-c2cc(C(=O)N3CCOCC3)no2)c1,i,i,i,i,i,i
Cc1cccc(NC(=S)N=Nc2c(O)n(C)c3ccc(S(=O)(=O)N4CCOCC4)cc23)c1,?,i,i,83,nt,i
C[C@@H]1CN([C@H](C)CO)C(=O)c2cc(Br)cnc2O[C@H]1CN(C)S(=O)(=O)c1ccc(F)cc1,nt,nt,i,nt,nt,i
COc1ccc(S(=O)(=O)N2CCCCN3[C@H](CO)[C@H](c4ccc(C#CC(C)C)cc4)[C@H]3C2)cc1,nt,nt,i,nt,76.8,i
C[C@@H]1CN([C@@H](C)CO)S(=O)(=O)c2ccc(C#Cc3ccccc3)cc2O[C@@H]1CN(C)S(=O)(=O)c1cn(C)cn1,nt,nt,i,nt,nt,i
Cc1ccc(/C=C2/NC(=O)N(c3ccccc3)C2=O)o1,i,i,nt,i,nt,nt
COc1cc(/C=C2\N=C(c3ccccc3)NNC2=O)cc(OC)c1OC,i,nt,i,i,i,56
O=C(Nc1ccccc1F)N1CCCCN2[C@H](C1)[C@@H](c1ccc(-c3cccnc3)cc1)[C@@H]2CO,nt,nt,nt,nt,i,nt
Cc1cccc(NC(=O)COC(=O)c2cccc3c2C(=O)c2ccccc2C3=O)c1C,i,i,i,i,i,i
COc1cc(CN2CC3(CCN(C(=O)c4cccnc4)CC3)c3c([nH]c4cc(OC)ccc34)[C@@H]2CO)cc(OC)c1,nt,nt,i,nt,i,i
COc1ccc(CCCC(=O)N/N=C/c2cccc(OC)c2O)cc1C,i,?,i,74.1,i,i
O=C(Nc1cccc(-c2ccc(N3CCCCC3)nn2)c1)c1ccc(Br)o1,i,i,i,i,i,i
CCc1cccc(NC(=O)O[C@H]2[C@H](OC(=O)Nc3ccc4c(c3)OCO4)[C@@H](OC(=O)Nc3ccc4c(c3)OCO4)[C@@H](OC)O[C@@H]2CO)c1,nt,nt,nt,nt,i,i
Cn1c2ccccc2c2nnc(SCC(N)=O)nc21,i,i,i,i,i,i
SMILES,EBV LMP1 NFkB,Shn3 inh set2,FN deposition inh,aSyn 5UTR inh,PAX8 reporter,EWS-Fli inh
CCCC#Cc1ccc([C@@H]2[C@H]3CN(S(=O)(=O)Cc4ccccc4)CC(=O)N3[C@H]2CO)cc1,nt,nt,nt,nt,nt,i
Oc1ccc(CCNc2c3ccccc3nc3ccccc23)cc1O,i,i,i,i,i,70
COCCOC(=O)c1[nH]c2c(c1C)C(=O)CC(c1cc(OC)c(OC)c(OC)c1)C2 (stereo unspecified),i,i,i,i,i,i
O=C(N/N=C/C(Br)=C/c1ccccc1)c1ccncc1,i,i,i,i,i,i
C[C@H]1CCCCO[C@@H](CN(C)C)[C@@H](C)CN([C@@H](C)CO)C(=O)c2cc(NC(=O)Nc3ccc(C(F)(F)F)cc3)ccc2O1,nt,nt,nt,nt,88.2,i
Cc1cc(C(=O)Nc2ccc3c(c2)C(=O)N(C)[C@@H]2CC[C@H](CC(=O)NCc4ccc(-c5ccccc5)cc4)O[C@@H]2CO3)no1,nt,nt,i,nt,80.3,?
CC(C)C(=O)N1CCN(c2ccc(NC(=O)c3ccc([N+](=O)[O-])o3)cc2)CC1,i,i,i,i,97,i
C=CCNc1nc(-c2ccccn2)nnc1-c1ccccc1,i,91.0,i,i,?,nt
CC(=O)c1ccc(Nc2nc(-c3sc(C)nc3C)cs2)cc1,i,i,i,nt,i,66
O=C1NC(Cc2ccccc2)c2nc3cc(F)ccc3c(=O)n2-c2cc3ccccc3cc21 (stereo unspecified),i,i,nt,nt,62,i
COc1cccc(-c2ccc3c(c2)[C@@H]2[C@@H](CCN2S(=O)(=O)c2ccccc2F)[C@H](CO)N3C)c1,nt,nt,i,nt,i,i
C/C=C/c1ccc(C2[C@H]3CNC[C@@H]2N3S(=O)(=O)Cc2ccccc2)cc1 (stereo partly specified),nt,nt,i,nt,nt,nt
O=C(Cc1ccc(NC(=O)C2CCN(C(=O)C3CCCCC3)CC2)cc1)Nc1ccc(C(=O)N2CCOCC2)cc1,i,i,i,nt,67.6,i
O=C1NC(=S)NC1=Cc1ccc2c(c1)CCC2,93,i,i,nt,i,i
CCCS(=O)(=O)c1ncc(Cl)c(C(=O)Nc2ccc(S(=O)(=O)Nc3ncccn3)cc2)n1,i,i,i,i,i,i
Cn1c(-c2ccccc2F)cc2onc(-c3ccccc3)c2c1=O,i,i,i,nt,i,i
CC(=O)N(C)C[C@@H]1Oc2cc(C3=CCCC3)ccc2S(=O)(=O)N([C@@H](C)CO)C[C@H]1C,nt,nt,i,nt,nt,i
COC(=O)Nc1ccc(S(=O)(=O)N2CCCc3ccccc32)cc1,i,i,15,84,nt,nt
COc1cccc(S(=O)(=O)N2CC[C@@H]3[C@H](CO)Nc4ccc(-c5ccc(C#N)cc5)cc4[C@@H]32)c1,nt,nt,i,nt,i,i
Cc1ccc(S(=O)(=O)Nc2ccc3c(c2)C(=O)N([C@H](C)CO)C[C@@H](C)[C@H](CN(C)C(=O)NC2CCCCC2)OCCCC[C@@H](C)O3)cc1,nt,nt,nt,nt,i,i
C[C@H]1CN([C@@H](C)CO)S(=O)(=O)c2ccc(C#Cc3ccncc3)cc2O[C@H]1CN(C)C(=O)Nc1ccc2c(c1)OCO2,nt,nt,nt,nt,65,i
CC(=O)Nc1cccc(-c2ccnc3c2CC(C)(C(=O)Nc2ccc(Cl)cc2)O3)c1 (stereo unspecified),nt,i,i,nt,i,62
CC(C)NC(=O)Nc1cccc2c1O[C@@H](CN(C)Cc1ccc(C(=O)O)cc1)[C@@H](C)CN([C@@H](C)CO)C2=O,nt,nt,i,nt,i,i
CCn1cnc2cc(NCc3ccc(OC)cc3)ccc21,i,i,nt,i,nt,nt
Cc1ccc2c(c1)c1c3n2CCN(CC(N)=O)C3CCC1 (stereo unspecified),i,i,i,i,96.7,i
Cc1ccc(NC(=O)c2nc(S(=O)(=O)Cc3ccccc3C)ncc2Cl)cc1C,i,96.2,i,i,i,nt
CC(=O)Oc1ccccc1/C=C/c1nc2ccccc2c(=O)o1,44.7,i,i,65.6,i,i
